Active and inactive are the calls of the source. The calls are words filed in the database; no cut-off is given here.
Key:
[1] = tested on: Rattus norvegicus; assay: AUC (0 to 48 hrs) in Sprague-Dawley rat assessed as N-[4-Methyl-3-[[4-(3-pyridinyl)-2-pyrimidinyl]amino]-phenyl]-4-(1-piperazinylmethyl)benzamide at 1 mg/kg, iv administered as bolus dose; type: ADME, organism-based, Plasma; design: time < 48 hr, dose 1 mg/kg, route intravenous; details: in vivo
How it was run: (§1)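 Single IV bolus into femoral vein, 1 mg/kg in 0.5 mL/kg vehicle (30% NMP, 70% PEG200). Serial blood samples taken from femoral artery for up to 48 h, stored at −20 °C. Proteins precipitated with CH3CN containing internal standard, then LC/MS/MS with ESI; LLOQ 0.4 ng mL. Parameters from non-compartmental analysis.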

[2] = AUC (0 to 48 hrs) in Sprague-Dawley rat at 1 mg/kg, iv administered as bolus dose; type: ADME, organism-based; design: time < 48 hr, dose 1 mg/kg, route intravenous; details: plasma; how it was run: as §1
[3] = tested on: Liver microsomes; assay: Metabolic stability in human liver microsomes assessed as compound remaining by capillary-HPLC/MS analysis; type: ADME, Microsome
How it was run: (§2)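 Parent compound added from 2 mM DMSO stock to liver microsomes (20 mg protein/mL) in 100 mM phosphate buffer pH 7.4 with alamethicin and UDPGA. Pre-incubated 3 min at 37 °C, started with NADPH-regenerating system, run up to 60 min at 37 °C. Stopped with ice-cold CH3CN, centrifuged, diluted, analysed by capillary-HPLC/MS; peak areas not corrected for response factors.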

[4] = tested on: Liver microsomes; assay: Metabolic stability in rat liver microsomes assessed as compound remaining by capillary-HPLC/MS analysis; type: ADME, Microsome; how it was run: as §2
[5] = in vivo; details: Sprague-Dawley, rat, plasma, iv, 1 mg/kg
[6] = tested on: Mast/stem cell growth factor receptor Kit (Homo sapiens), P10721 [K642E]; assay: Inhibition of KIT K642E mutant autophosphorylation (unknown origin) expressed in human GIST882 cells at < 3000 nM by ELISA; type: cell-based
[7] = target: Bcr/Abl fusion protein (Homo sapiens) (UniProt P00519+P11274); assay: Inhibition of human BCR-ABL1 autophosphorylation expressed in mouse BA/F3 cells at < 3000 nM by ELISA; type: cell-based; details: BaF3
[8] = target: T1, Bcr/Abl fusion protein (Homo sapiens, UniProt P00519); assay: Inhibition of human BCR-ABL1 (unknown origin) expressed in mouse 32D cells; type: cell-based
[9] = target: T1, Bcr/Abl fusion protein; assay: Inhibition of human BCR-ABL1 autophosphorylation expressed in mouse BA/F3 cells by ELISA; type: cell-based, BaF3
[10] = target: T1, Bcr/Abl fusion protein; assay: Inhibition of human BCR-ABL1 expressed in mouse BA/F3 cells assessed as cell growth inhibition by ATP-depletion assay; type: cell-based, BaF3
[11] = target: Mast/stem cell growth factor receptor Kit (Homo sapiens, UniProt P10721, K642E); assay: Inhibition of KIT K642E mutant autophosphorylation (unknown origin) expressed in human GIST882 cells by ELISA; type: cell-based
Mast/stem cell growth factor receptor Kit, sequence (P10721 26-976 K642E limits assumed): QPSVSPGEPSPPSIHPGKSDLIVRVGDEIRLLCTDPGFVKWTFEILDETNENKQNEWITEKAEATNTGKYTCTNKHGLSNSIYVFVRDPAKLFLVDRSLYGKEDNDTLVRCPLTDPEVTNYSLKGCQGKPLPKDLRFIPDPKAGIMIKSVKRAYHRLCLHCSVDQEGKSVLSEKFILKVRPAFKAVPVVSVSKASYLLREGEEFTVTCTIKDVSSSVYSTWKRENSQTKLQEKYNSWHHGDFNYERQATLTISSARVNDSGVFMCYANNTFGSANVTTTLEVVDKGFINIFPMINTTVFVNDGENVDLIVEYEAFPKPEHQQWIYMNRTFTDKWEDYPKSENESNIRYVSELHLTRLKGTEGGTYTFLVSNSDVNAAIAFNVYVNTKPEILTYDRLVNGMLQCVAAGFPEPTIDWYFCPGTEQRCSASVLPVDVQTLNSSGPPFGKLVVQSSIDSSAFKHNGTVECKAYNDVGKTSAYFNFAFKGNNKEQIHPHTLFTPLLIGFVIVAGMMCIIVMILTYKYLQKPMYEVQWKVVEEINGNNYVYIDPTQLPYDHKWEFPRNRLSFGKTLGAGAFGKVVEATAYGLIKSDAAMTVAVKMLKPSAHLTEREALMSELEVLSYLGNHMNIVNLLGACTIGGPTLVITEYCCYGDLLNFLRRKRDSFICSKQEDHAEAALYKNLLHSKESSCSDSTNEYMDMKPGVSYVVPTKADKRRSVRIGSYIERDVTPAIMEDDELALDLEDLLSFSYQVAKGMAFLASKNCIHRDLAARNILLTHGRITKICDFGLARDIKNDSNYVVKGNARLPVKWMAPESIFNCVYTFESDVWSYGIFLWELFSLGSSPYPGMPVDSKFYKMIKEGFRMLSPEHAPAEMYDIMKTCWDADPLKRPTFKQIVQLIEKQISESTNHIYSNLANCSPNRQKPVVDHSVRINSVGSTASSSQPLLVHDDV

Mast/stem cell growth factor receptor Kit (Homo sapiens), P10721 [K642E], sequence (P10721 whole entry K642E, the tested form may be a part): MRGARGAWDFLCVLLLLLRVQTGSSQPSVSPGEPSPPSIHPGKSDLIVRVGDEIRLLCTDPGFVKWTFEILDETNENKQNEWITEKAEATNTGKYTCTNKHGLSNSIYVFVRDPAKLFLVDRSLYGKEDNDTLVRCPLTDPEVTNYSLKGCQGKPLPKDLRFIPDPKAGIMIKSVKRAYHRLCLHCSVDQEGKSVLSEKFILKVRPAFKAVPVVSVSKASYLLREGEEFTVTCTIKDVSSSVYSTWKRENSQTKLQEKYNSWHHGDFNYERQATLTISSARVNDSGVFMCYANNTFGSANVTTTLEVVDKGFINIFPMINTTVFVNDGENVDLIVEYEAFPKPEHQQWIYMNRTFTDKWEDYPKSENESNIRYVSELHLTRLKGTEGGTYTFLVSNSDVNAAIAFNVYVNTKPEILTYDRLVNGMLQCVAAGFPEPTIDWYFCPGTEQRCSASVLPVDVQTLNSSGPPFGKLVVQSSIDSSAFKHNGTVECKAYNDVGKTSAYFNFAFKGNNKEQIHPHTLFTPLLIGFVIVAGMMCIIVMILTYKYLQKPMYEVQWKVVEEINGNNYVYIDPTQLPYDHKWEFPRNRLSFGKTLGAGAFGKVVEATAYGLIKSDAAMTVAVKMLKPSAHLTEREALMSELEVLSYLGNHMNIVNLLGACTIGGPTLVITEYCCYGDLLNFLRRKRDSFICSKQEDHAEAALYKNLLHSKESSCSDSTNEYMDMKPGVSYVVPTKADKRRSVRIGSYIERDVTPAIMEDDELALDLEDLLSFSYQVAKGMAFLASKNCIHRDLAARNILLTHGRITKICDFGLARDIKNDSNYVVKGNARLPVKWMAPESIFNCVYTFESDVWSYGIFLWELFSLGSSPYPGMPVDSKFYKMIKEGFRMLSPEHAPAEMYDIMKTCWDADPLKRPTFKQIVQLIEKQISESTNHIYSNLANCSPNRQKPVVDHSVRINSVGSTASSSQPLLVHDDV
T1 sequence (P00519 whole entry, the tested form may be a part): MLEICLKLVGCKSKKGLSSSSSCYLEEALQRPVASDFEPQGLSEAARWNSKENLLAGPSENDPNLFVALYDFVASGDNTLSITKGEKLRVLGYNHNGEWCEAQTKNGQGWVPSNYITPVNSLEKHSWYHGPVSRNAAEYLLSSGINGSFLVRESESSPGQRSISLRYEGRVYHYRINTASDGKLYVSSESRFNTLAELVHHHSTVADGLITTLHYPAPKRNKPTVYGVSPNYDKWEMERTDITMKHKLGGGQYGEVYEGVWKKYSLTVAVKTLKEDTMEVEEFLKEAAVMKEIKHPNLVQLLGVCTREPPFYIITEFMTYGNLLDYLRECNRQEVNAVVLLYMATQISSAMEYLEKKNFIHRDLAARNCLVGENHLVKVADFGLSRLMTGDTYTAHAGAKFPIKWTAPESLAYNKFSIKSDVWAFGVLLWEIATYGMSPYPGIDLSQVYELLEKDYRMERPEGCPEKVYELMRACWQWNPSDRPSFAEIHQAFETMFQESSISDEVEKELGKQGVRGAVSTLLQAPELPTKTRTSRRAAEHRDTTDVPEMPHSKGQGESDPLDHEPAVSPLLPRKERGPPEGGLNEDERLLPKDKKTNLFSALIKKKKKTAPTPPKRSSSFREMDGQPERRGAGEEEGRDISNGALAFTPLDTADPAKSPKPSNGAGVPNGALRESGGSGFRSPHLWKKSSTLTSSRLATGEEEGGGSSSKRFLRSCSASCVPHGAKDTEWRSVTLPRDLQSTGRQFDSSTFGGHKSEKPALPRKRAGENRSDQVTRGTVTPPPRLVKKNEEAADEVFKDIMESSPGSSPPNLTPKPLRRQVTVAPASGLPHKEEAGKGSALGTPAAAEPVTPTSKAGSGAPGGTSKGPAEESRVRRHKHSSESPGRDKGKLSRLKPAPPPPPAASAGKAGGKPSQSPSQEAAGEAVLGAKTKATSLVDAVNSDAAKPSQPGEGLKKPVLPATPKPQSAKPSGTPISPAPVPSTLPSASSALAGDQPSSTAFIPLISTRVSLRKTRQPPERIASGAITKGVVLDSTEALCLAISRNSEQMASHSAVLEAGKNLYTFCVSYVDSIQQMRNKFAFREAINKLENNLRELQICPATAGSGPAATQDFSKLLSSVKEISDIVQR
T1 sequence (P11274 whole entry, further chain, the tested form may be a part): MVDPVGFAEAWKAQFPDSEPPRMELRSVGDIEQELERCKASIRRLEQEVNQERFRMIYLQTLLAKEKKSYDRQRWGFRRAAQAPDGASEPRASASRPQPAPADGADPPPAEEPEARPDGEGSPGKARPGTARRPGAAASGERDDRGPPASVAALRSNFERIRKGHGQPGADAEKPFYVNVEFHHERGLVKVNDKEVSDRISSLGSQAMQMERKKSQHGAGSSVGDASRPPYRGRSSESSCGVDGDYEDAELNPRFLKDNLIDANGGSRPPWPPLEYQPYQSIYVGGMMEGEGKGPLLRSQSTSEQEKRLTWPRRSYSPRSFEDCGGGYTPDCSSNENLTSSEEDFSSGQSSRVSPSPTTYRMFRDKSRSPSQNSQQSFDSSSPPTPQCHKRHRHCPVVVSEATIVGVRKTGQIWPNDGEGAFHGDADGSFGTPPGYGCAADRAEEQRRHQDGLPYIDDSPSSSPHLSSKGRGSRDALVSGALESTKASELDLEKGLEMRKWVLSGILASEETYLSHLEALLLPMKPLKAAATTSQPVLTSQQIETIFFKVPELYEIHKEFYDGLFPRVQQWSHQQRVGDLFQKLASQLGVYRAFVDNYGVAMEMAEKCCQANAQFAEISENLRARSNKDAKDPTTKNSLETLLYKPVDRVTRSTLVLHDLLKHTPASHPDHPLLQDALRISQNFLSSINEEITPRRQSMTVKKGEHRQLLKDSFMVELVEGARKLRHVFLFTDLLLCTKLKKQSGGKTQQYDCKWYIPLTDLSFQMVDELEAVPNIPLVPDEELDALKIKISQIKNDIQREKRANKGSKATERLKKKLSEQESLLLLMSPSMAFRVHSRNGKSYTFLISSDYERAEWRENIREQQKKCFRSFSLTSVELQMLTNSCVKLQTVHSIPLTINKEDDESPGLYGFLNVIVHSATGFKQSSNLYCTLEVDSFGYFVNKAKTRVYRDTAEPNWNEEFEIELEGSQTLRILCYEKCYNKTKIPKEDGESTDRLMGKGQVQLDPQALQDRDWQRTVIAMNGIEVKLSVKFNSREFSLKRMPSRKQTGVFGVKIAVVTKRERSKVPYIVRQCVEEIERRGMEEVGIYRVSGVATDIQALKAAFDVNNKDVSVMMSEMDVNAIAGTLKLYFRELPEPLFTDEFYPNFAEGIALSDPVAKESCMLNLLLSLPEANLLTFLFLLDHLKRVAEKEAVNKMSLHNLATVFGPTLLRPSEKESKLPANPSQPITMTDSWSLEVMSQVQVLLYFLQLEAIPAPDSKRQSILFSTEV
Bcr/Abl fusion protein (Homo sapiens), sequence (P00519 whole entry, looked up, the tested form may be a part): as the sequence (P00519 whole entry, the tested form may be a part) above
Bcr/Abl fusion protein (Homo sapiens), sequence (P11274 whole entry, looked up, the tested form may be a part): as the sequence (P11274 whole entry, further chain, the tested form may be a part) above

| inhibition [6] | inhibition [7] | Structure (SMILES) | AUC [1] | AUC(0-t) at 48 h [2] | Stability [3] | Stability [4] | AUC [5] | also measured |
| --- | --- | --- | --- | --- | --- | --- | --- | --- |
| – | – | Cc1ccc(NC(=O)c2ccc(CN3CCN(C)CC3)cc2)cc1Nc1nccc(-c2cccnc2)n1 [IMATINIB] | 0.0339 µM·h | 1.42 µM·h | 67.3% | 77.2% | 1.97 µM·h | – |
| – | – | [2H]C([2H])([2H])N1CCN(Cc2ccc(C(=O)Nc3ccc(C)c(Nc4nccc(-c5cccnc5)n4)c3)cc2)CC1 | 0.011 µM·h | 1.15 µM·h | 81.9% | 80.9% | 1.85 µM·h | – |
| inactive | inactive | CC(=O)N1CCN(Cc2ccc(C(=O)Nc3ccc(C)c(Nc4nccc(-c5cccnc5)n4)c3)cc2)CC1 | – | – | – | – | – | – |
| – | – | Cc1ccc(NC(=O)c2ccc(CN3CCNCC3)cc2)cc1Nc1nccc(-c2cccnc2)n1 | – | – | – | – | – | IC50 [8]: 512 nM; IC50 [9]: 2230 nM; IC50 [10]: 1560 nM; IC50 [11]: 342 nM |
| inactive | inactive | Cc1ccc(NC(=O)c2ccc(CN3CCN(C)C(=O)C3)cc2)cc1Nc1nccc(-c2cccnc2)n1 | – | – | – | – | – | – |
| inactive | inactive | Cc1ccc(NC(=O)c2ccc(CN3CCN(C=O)CC3)cc2)cc1Nc1nccc(-c2cccnc2)n1 | – | – | – | – | – | – |

From ChEMBL document CHEMBL2384911 (Bioorg Med Chem, 2013)
